Laboratory results from ChEMBL document CHEMBL2311431, “Synthesis and biological evaluation of some 5-arylidene-2-(1,3-thiazol-2-ylimino)-1,3-thiazolidin-4-ones as dual anti-inflammatory/antimicrobial agents” (Bioorg Med Chem, 2013).
In brackets after ≈: the same amount, converted by molar mass. Activity calls are given as the source filed them. The calls are words filed in the database; no cut-off is given here.

Key:
Mus musculus [1] = assay: Antiinflammatory activity in AKR mouse assessed as inhibition of carrageenan-induced paw edema at 0.01 mmol/kg, ip measured after 3.5 hrs of carrageenan-challenge; type: functional
How it was run: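 AKR mice of both sexes (pregnant females excluded), 6-10 per group, fasted during the experiment. Edema induced by intradermal 0.05 mL of 2% carrageenin into the right hind paw. Compound given at 0.01 mmol/kg ip, suspended in water with Tween-80, at the same time as carrageenin.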

[2] = target: T1, Prostaglandin G/H synthase 1 (Ovis aries, UniProt P05979); assay: (§1) Inhibition of ovine COX1 assessed as inhibition of PGF2a production by enzyme immunoassay
T1 sequence (P05979 whole entry): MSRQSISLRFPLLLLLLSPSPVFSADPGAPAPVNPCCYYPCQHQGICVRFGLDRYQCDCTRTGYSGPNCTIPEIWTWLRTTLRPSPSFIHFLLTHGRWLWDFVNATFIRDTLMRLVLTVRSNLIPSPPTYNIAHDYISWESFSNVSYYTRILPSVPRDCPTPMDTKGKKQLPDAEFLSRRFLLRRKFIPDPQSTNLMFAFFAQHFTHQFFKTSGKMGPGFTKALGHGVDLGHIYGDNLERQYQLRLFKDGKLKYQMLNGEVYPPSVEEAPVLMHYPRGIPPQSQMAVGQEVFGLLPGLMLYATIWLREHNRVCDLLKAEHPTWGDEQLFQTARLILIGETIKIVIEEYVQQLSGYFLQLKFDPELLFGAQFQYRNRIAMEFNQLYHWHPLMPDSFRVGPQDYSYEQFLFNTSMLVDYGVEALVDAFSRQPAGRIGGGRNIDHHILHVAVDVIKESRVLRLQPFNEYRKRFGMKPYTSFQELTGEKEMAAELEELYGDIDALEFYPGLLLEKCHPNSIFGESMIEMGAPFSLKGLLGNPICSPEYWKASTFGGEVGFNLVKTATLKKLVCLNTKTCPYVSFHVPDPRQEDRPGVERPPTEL
How it was run: (§2)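 Ovine COX-1 from a commercial screening kit, tested with 0.1 µM arachidonic acid, which is below the saturating level. COX-derived PGH2 is reduced by SnCl2 to PGF2a, quantified by enzyme immunoassay with a broad prostaglandin antibody. At least triplicate.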

[3] = target: T2, Prostaglandin G/H synthase 1 (Ovis aries) (UniProt P05979); assay: as §1; design: concentration or dose not given beside the values; settings: concentration not given here; how it was run: as §2
T2 sequence (whole entry): T1 sequence (P05979 whole entry)

Mus musculus [4] = assay: Acute toxicity in AKR mouse up to 0.5 mmol/kg, ip; type: organism-based; settings: in vivo
[5] = (§3) Inhibition of soybean lipoxygenase assessed as inhibition of sodium linolate conversion to 13-hydroperoxylinoleic acid after 4 mins by spectrophotometry; design: species or system Glycine max; settings: read-out: IC50
Glycine max = assay: as §3
Aspergillus fumigatus [6] = assay: Antifungal activity against Aspergillus fumigatus after 72 hrs by serial dilution technique; type: functional
How it was run: (§4)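 Serial dilution in malt broth; compounds from 1 mg/ml stocks in 5% DMSO; 72 h at 28 °C. MIC is the lowest concentration with no visible growth under a binocular microscope. Run in duplicate, repeated three times.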

Trichoderma viride [7] = assay: Antifungal activity against Trichoderma viride IAM 5061 after 72 hrs by serial dilution technique; type: functional; settings: IAM 5061, 72 h; how it was run: as §4
Penicillium ochrochloron [8] = assay: Fungicidal activity against Penicillium ochrochloron ATCC 9112 after 72 hrs by serial subcultivation method; type: functional; settings: ATCC 9112, 72 h
Aspergillus flavus [9] = assay: Antifungal activity against Aspergillus flavus ATCC 9643 after 72 hrs by serial dilution technique; type: functional; settings: ATCC 9643, 72 h; how it was run: as §4
Talaromyces funiculosus [10] = assay: Fungicidal activity against Penicillium funiculosum ATCC 36839 after 72 hrs by serial subcultivation method; type: functional; settings: ATCC 36839, 72 h
Escherichia coli [11] = assay: Antibacterial activity against Escherichia coli ATCC 35210 after 24 hr by microdilution test; type: functional; settings: ATCC 35210, 24 h
How it was run: (§5)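 Broth microdilution in LB medium, about 1.0×10^4 cfu per well; compounds from 1 mg/ml stocks in 5% DMSO. Incubated 24 h. MIC is the lowest concentration with no visible growth under a binocular microscope. Run in duplicate, repeated three times.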

Penicillium ochrochloron [12] = assay: Antifungal activity against Penicillium ochrochloron ATCC 9112 after 72 hrs by serial dilution technique; type: functional; settings: ATCC 9112, 72 h; how it was run: as §4
Bacillus cereus [13] = assay: Antibacterial activity against Bacillus cereus clinical isolate after 24 hr by microdilution test; type: functional; how it was run: as §5
Aspergillus fumigatus [14] = assay: Fungicidal activity against Aspergillus fumigatus after 72 hrs by serial subcultivation method; type: functional
Micrococcus flavus [15] = assay: Antibacterial activity against Micrococcus flavus ATCC 10240 after 24 hr by microdilution test; type: functional; settings: ATCC 10240, 24 h; how it was run: as §5
Micrococcus flavus [16] = assay: Bactericidal activity against Micrococcus flavus ATCC 10240 after 72 hrs by serial subcultivation method; type: functional; settings: ATCC 10240, 72 h
Talaromyces funiculosus [17] = assay: Antifungal activity against Penicillium funiculosum ATCC 36839 after 72 hrs by serial dilution technique; type: functional; settings: ATCC 36839, 72 h; how it was run: as §4
Escherichia coli [18] = assay: Bactericidal activity against Escherichia coli ATCC 35210 after 72 hrs by serial subcultivation method; type: functional; settings: ATCC 35210, 72 h
Aspergillus niger [19] = assay: Antifungal activity against Aspergillus niger ATCC 6275 after 72 hrs by serial dilution technique; type: functional; settings: ATCC 6275, 72 h; how it was run: as §4
Listeria monocytogenes [20] = assay: Antibacterial activity against Listeria monocytogenes NCTC 7973 after 24 hr by microdilution test; type: functional; settings: NCTC 7973, 24 h; how it was run: as §5
Trichoderma viride [21] = assay: Fungicidal activity against Trichoderma viride IAM 5061 after 72 hrs by serial subcultivation method; type: functional; settings: IAM 5061, 72 h
Pseudomonas aeruginosa [22] = assay: Bactericidal activity against Pseudomonas aeruginosa ATCC 27853 after 72 hrs by serial subcultivation method; type: functional; settings: ATCC 27853, 72 h
Listeria monocytogenes [23] = assay: Bactericidal activity against Listeria monocytogenes NCTC 7973 after 72 hrs by serial subcultivation method; type: functional; settings: NCTC 7973, 72 h
Bacillus cereus [24] = assay: Bactericidal activity against Bacillus cereus clinical isolate after 72 hrs by serial subcultivation method; type: functional
Staphylococcus aureus [25] = assay: Bactericidal activity against Staphylococcus aureus ATCC 6538 after 72 hrs by serial subcultivation method; type: functional; settings: ATCC 6538, 72 h
Pseudomonas aeruginosa [26] = assay: Antibacterial activity against Pseudomonas aeruginosa ATCC 27853 after 24 hr by microdilution test; type: functional; settings: ATCC 27853, 24 h; how it was run: as §5
Aspergillus niger [27] = assay: Fungicidal activity against Aspergillus niger ATCC 6275 after 72 hrs by serial subcultivation method; type: functional; settings: ATCC 6275, 72 h
Aspergillus flavus [28] = assay: Fungicidal activity against Aspergillus flavus ATCC 9643 after 72 hrs by serial subcultivation method; type: functional; settings: ATCC 9643, 72 h
Staphylococcus aureus [29] = assay: Antibacterial activity against Staphylococcus aureus ATCC 6538 after 24 hr by microdilution test; type: functional; settings: ATCC 6538, 24 h; how it was run: as §5

| Structure (SMILES) | inhibition in vivo at 10 µmol/kg (Mus musculus [1]) [%] | IC50 [2] [µM] | inhibition [3] [%] | Activity (Mus musculus [4]) | IC50 [5] [µM] | inhibition (Glycine max) | MIC (Aspergillus fumigatus [6]) [µM] | MIC (Trichoderma viride [7]) [µM] | MFC (Penicillium ochrochloron [8]) [µM] | MIC (Aspergillus flavus [9]) [µM] | MFC (Talaromyces funiculosus [10]) [µM] | MIC (Escherichia coli [11]) [µM] | MIC (Penicillium ochrochloron [12]) [µM] | MIC (Bacillus cereus [13]) [µM] | MFC (Aspergillus fumigatus [14]) [µM] | MIC (Micrococcus flavus [15]) [µM] | MBC (Micrococcus flavus [16]) [µM] | MIC (Talaromyces funiculosus [17]) [µM] | MBC (Escherichia coli [18]) [µM] | MIC (Aspergillus niger [19]) [µM] | other results |
| --- | --- | --- | --- | --- | --- | --- | --- | --- | --- | --- | --- | --- | --- | --- | --- | --- | --- | --- | --- | --- | --- |
| O=C1N/C(=N\c2nccs2)S/C1=C\c1cccc(O)c1 | 33.7 | 16 | 98 | Non-toxic | > 150 | 35% | – | – | – | – | – | – | – | – | – | – | – | – | – | – | – |
| O=C1N/C(=N\c2nccs2)S/C1=C\c1cc(Br)ccc1O | 54.4 | 65 | 73 | Non-toxic | – | inactive | 17 (≈ 6.5 µg/mL) | 8.5 (≈ 3.25 µg/mL) | 34 (≈ 13 µg/mL) | 34 (≈ 13 µg/mL) | 34 (≈ 13 µg/mL) | 68 (≈ 26 µg/mL) | 17 (≈ 6.5 µg/mL) | 9 (≈ 3.44 µg/mL) | 34 (≈ 13 µg/mL) | 34 (≈ 13 µg/mL) | 68 (≈ 26 µg/mL) | 17 (≈ 6.5 µg/mL) | 137 (≈ 52.4 µg/mL) | 34 (≈ 13 µg/mL) | MIC (Listeria monocytogenes [20]): 17 µM (≈ 6.5 µg/mL); MFC (Trichoderma viride [21]): 17 µM (≈ 6.5 µg/mL); MBC (Pseudomonas aeruginosa [22]): 34 µM (≈ 13 µg/mL); MBC (Listeria monocytogenes [23]): 34 µM (≈ 13 µg/mL); MBC (Bacillus cereus [24]): 34 µM (≈ 13 µg/mL); MBC (Staphylococcus aureus [25]): 68 µM (≈ 26 µg/mL); MIC (Pseudomonas aeruginosa [26]): 17 µM (≈ 6.5 µg/mL); MFC (Aspergillus niger [27]): 68 µM (≈ 26 µg/mL); MFC (Aspergillus flavus [28]): 68 µM (≈ 26 µg/mL); MIC (Staphylococcus aureus [29]): 34 µM (≈ 13 µg/mL) |
| O=C1N/C(=N\c2nccs2)S/C1=C\c1ccc(Cl)cc1Cl | 9.9 | 32 | 98 | Non-toxic | 122 | 54% | 42.1 (≈ 15 µg/mL) | 28.1 (≈ 10 µg/mL) | 56.2 (≈ 20 µg/mL) | 42.1 (≈ 15 µg/mL) | 56.2 (≈ 20 µg/mL) | 21.1 (≈ 7.52 µg/mL) | 42.1 (≈ 15 µg/mL) | 28.1 (≈ 10 µg/mL) | 56.2 (≈ 20 µg/mL) | 84.2 (≈ 30 µg/mL) | 98.2 (≈ 35 µg/mL) | 28.1 (≈ 10 µg/mL) | 56.2 (≈ 20 µg/mL) | 42.1 (≈ 15 µg/mL) | MIC (Listeria monocytogenes [20]): 70.2 µM (≈ 25 µg/mL); MFC (Trichoderma viride [21]): 42.1 µM (≈ 15 µg/mL); MBC (Pseudomonas aeruginosa [22]): 70.2 µM (≈ 25 µg/mL); MBC (Listeria monocytogenes [23]): 84.2 µM (≈ 30 µg/mL); MBC (Bacillus cereus [24]): 56.2 µM (≈ 20 µg/mL); MBC (Staphylococcus aureus [25]): 70.2 µM (≈ 25 µg/mL); MIC (Pseudomonas aeruginosa [26]): 28.1 µM (≈ 10 µg/mL); MFC (Aspergillus niger [27]): 56.2 µM (≈ 20 µg/mL); MFC (Aspergillus flavus [28]): 56.2 µM (≈ 20 µg/mL); MIC (Staphylococcus aureus [29]): 56.2 µM (≈ 20 µg/mL) |
| O=C1N/C(=N\c2nccs2)S/C1=C\c1cccc(Br)c1 | 42.7 | – | 2 | Non-toxic | > 150 | 34% | 18 (≈ 6.59 µg/mL) | 18 (≈ 6.59 µg/mL) | 22 (≈ 8.06 µg/mL) | 22 (≈ 8.06 µg/mL) | 22 (≈ 8.06 µg/mL) | 14.6 (≈ 5.35 µg/mL) | 18 (≈ 6.59 µg/mL) | 25.6 (≈ 9.38 µg/mL) | 25.6 (≈ 9.38 µg/mL) | 18.3 (≈ 6.7 µg/mL) | 25.6 (≈ 9.38 µg/mL) | 18 (≈ 6.59 µg/mL) | 25.6 (≈ 9.38 µg/mL) | 18 (≈ 6.59 µg/mL) | MIC (Listeria monocytogenes [20]): 14.4 µM (≈ 5.27 µg/mL); MFC (Trichoderma viride [21]): 22 µM (≈ 8.06 µg/mL); MBC (Pseudomonas aeruginosa [22]): 25.6 µM (≈ 9.38 µg/mL); MBC (Listeria monocytogenes [23]): 18.3 µM (≈ 6.7 µg/mL); MBC (Bacillus cereus [24]): 29.2 µM (≈ 10.7 µg/mL); MBC (Staphylococcus aureus [25]): 14.4 µM (≈ 5.27 µg/mL); MIC (Pseudomonas aeruginosa [26]): 14.6 µM (≈ 5.35 µg/mL); MFC (Aspergillus niger [27]): 25.6 µM (≈ 9.38 µg/mL); MFC (Aspergillus flavus [28]): 25.6 µM (≈ 9.38 µg/mL); MIC (Staphylococcus aureus [29]): 7.3 µM (≈ 2.67 µg/mL) |
